Where a chain is given by its changes, count along the chain named.
Key:
[1] = biological target: T1, Muscarinic acetylcholine receptor M1 (Rattus norvegicus, UniProt P08482); experiment: Inhibition of binding of [3H]oxotremorine M to Muscarinic acetylcholine receptor M1 in rat cerebral cortical membranes; assay type: cell membranes, Membrane
T1 sequence (P08482 whole entry): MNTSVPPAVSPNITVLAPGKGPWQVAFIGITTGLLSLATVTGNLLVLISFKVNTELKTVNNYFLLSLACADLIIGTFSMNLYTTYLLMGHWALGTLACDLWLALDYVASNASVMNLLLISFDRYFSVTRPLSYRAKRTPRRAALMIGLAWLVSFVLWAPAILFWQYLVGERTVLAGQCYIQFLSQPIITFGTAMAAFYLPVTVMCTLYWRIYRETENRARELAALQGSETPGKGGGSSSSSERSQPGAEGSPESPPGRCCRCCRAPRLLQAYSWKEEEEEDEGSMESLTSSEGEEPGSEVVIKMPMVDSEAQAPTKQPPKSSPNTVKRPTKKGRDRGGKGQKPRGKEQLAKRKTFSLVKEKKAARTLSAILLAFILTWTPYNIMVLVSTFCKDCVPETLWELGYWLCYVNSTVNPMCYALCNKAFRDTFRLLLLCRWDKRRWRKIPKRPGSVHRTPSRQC
Method in brief: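 Agonist radioligand assay: rat cortical membranes with 2 nM [3H]oxotremorine M in 25 mM sodium phosphate pH 7.4 with 5 mM MgCl2, 2 h at 25 °C, in triplicate. Nonspecific binding used 5 µM atropine. Filtration followed by scintillation counting.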

[2] = biological target: Muscarinic acetylcholine receptor M1 (Homo sapiens) (UniProt P11229); experiment: Inhibitory activity against stimulation of [3H]inositol monophosphate accumulation in [3H]inositol-labelled CHO transfected cells mediated by Muscarinic acetylcholine receptor M1
Chain of Muscarinic acetylcholine receptor M1 (Homo sapiens) (P11229 whole entry, looked up): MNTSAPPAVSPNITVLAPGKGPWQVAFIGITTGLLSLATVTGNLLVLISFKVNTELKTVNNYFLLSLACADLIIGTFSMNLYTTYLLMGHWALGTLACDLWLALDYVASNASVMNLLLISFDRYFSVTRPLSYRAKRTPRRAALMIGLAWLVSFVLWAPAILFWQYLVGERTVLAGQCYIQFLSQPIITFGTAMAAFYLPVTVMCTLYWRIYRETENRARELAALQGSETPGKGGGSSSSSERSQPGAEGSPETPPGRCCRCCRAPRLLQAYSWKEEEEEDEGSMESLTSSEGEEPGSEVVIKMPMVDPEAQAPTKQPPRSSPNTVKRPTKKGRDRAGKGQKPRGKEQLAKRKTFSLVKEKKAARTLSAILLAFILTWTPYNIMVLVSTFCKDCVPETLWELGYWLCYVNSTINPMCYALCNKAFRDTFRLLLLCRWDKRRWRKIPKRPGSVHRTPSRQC

[3] = biological target: Muscarinic acetylcholine receptor M3 (Homo sapiens, UniProt P20309); experiment: Inhibition of binding of [3H]quinuclidinyl benzilate to muscarinic receptors in membranes of CHO cells transfected with Muscarinic acetylcholine receptor M3; assay type: cell membranes
Chain of Muscarinic acetylcholine receptor M3 (P20309 whole entry): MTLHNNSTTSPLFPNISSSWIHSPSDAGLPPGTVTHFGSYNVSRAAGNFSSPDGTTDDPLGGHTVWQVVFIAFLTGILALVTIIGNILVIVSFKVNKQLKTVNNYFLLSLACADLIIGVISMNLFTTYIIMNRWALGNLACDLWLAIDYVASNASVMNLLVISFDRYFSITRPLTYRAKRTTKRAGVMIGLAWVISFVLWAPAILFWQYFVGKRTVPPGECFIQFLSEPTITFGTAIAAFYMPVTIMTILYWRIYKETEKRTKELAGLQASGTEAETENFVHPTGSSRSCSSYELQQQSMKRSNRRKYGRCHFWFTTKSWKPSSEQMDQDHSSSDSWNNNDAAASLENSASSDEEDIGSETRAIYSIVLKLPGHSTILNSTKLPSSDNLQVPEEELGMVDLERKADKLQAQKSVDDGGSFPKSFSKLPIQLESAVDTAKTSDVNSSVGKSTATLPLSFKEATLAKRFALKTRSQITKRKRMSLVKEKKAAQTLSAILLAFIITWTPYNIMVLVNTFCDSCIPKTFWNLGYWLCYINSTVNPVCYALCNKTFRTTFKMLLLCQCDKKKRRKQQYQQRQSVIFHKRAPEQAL

[4] = biological target: T1, Muscarinic acetylcholine receptor M1; experiment: The compound was evaluated for inhibition of binding of [3H]quinuclidinyl benzilate to Muscarinic acetylcholine receptor M1 in Rat Cerebral Cortical Membranes
Method in brief: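 Rat cerebral cortex membranes were homogenised in 50 mM Tris-HCl pH 7.4 and diluted in HEPES binding buffer. They were incubated with 0.2 nM [3H]quinuclidinyl benzilate in 20 mM HEPES pH 7.4 with 10 mM MgCl2 and 100 mM NaCl for 30 min at 37 °C, in triplicate. Nonspecific binding used 1 µM atropine. Filtration was followed by scintillation counting.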

[5] = biological target: T2, Muscarinic acetylcholine receptor M2 (Homo sapiens, UniProt P08172); experiment: Inhibitory activity against [3H]quinuclidinyl Benzilate binding to Muscarinic acetylcholine receptor M2 in the absence of GTP
T2 sequence (P08172 whole entry): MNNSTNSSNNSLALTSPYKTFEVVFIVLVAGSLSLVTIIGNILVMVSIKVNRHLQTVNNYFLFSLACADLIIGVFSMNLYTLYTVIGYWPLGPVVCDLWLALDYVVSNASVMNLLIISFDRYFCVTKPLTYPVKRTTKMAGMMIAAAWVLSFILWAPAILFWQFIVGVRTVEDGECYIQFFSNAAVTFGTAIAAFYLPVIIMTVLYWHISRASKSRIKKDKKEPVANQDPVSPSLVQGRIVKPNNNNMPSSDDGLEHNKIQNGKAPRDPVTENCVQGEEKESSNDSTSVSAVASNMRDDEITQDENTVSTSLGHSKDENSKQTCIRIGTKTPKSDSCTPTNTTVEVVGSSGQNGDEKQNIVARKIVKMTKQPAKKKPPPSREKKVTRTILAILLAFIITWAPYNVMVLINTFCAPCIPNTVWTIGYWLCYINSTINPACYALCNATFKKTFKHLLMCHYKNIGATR
Method in brief: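 Membranes from CHO cells expressing human M2 receptor. Competition against 0.1 nM [3H]quinuclidinyl benzilate in 25 mM sodium phosphate pH 7.4, 5 mM MgCl2, without or with 10 μM GTP; 30 min at 37 °C, triplicate. Nonspecific binding with 1 μM atropine. Filtration, scintillation counting.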

[6] = biological target: T3, Muscarinic acetylcholine receptor M1 (Homo sapiens, UniProt P11229); experiment: Inhibition of binding of [3H]quinuclidinyl benzilate to muscarinic receptors in membranes of CHO cells transfected with Muscarinic acetylcholine receptor M1; assay type: cell membranes
T3 sequence (P11229 whole entry): T1 sequence (P08482 whole entry) with V5A, S254T, S309P, K320R, G337A, V413I
Method in brief: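 Membranes from CHO cells expressing human M1 receptor, harvested at 80-100% confluence. Competition against 0.2 nM [3H]quinuclidinyl benzilate in 25 mM sodium phosphate pH 7.4 with 5 mM MgCl2; 30 min at 37 °C, triplicate. Nonspecific binding with 10 μM atropine. Filtration and scintillation counting.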

[7] = biological target: Muscarinic acetylcholine receptor M2 (Homo sapiens) (UniProt P08172); experiment: Inhibition of binding of 0.1 nM [3H]quinuclidinyl benzilate to Muscarinic acetylcholine receptor M2 in membranes of transfected CHO cells in the absence of GTP
[8] = biological target: T2, Muscarinic acetylcholine receptor M2; experiment: Inhibition of binding of [3H]quinuclidinyl benzilate to muscarinic receptors in membranes of CHO cells transfected with Muscarinic acetylcholine receptor M2; assay type: cell membranes
[9] = biological target: T1, Muscarinic acetylcholine receptor M1; experiment: Inhibition of binding of [3H]quinuclidinyl benzilate to Muscarinic acetylcholine receptor M1 in rat cerebral cortical membranes at 100 uM concentration; assay type: cell membranes, Membrane
Method in brief: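 Rat cortical membranes with 0.2 nM [3H]quinuclidinyl benzilate in HEPES pH 7.4 with 10 mM MgCl2 and 100 mM NaCl, 30 min at 37 °C, triplicate. Atropine 1 µM defined nonspecific binding. Percent inhibition was read at 100 µM test agent; mean ± SEM, n = 4.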

CC(=O)OC1CC2CCCC1N2 (centres undefined)
Ki [1]: 5.6 nM
EC50 [2]: 23 nM
Ki [3]: 680 nM
Ki [4]: 22 µM
IC50 [5]: 17 nM
Ki [6]: 21 µM
IC50 [7]: 17 nM
Ki [8]: 2.6 nM
Ki [9]: 22 µM

Reference: ChEMBL document CHEMBL1131242, “6beta-Acetoxynortropane: a potent muscarinic agonist with apparent selectivity toward M2-receptors” (J Med Chem, 1998)
